How the values were obtained:
[1] = system: Rattus norvegicus; assay: Effect of compound on gain in body weight in 7th group of normal chow-fed male rats after a dose of 100 mg/kg/day; type: functional
Outline: (§1)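 Male Sprague–Dawley CD rats (60–80 g) on standard chow under a reversed 12 h light/dark cycle. Compound was suspended in 1.3% Tween 80/0.25% CMC and given as a single daily oral gavage dose for 4 days. Rats were fasted overnight and killed 24 h after the last dose. Serum ALT, AST, ALKP and LDH were read on a clinical analyzer. Weight gain was start versus end weight. Mean ± SEM, n = 6.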

[2] = Effect on serum lipids in 3rd group of normal chow-fed male rats after a dose of 5 mg/kg/day was evaluated as ratio of total plasma cholesterol levels to high-density lipoprotein cholesterol levels; type: functional
Outline: (§2)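 Male Sprague–Dawley CD rats, 60–80 g, chow-fed, dosed by oral gavage daily for 4 days in 1.3% Tween 80/0.25% CMC. Fasted overnight, bled 24 h after the last dose. Serum total cholesterol by enzymatic reagent; HDL-C from cholesterol in FPLC fractions; TPC/HDL-C ratio calculated. Six per group, mean ± SEM.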

[3] = system: Cricetinae gen. sp.; assay: Effect of compound on low-density lipoprotein cholesterol levels in 4th group of cholesterol-fed male hamsters at 100 mg/kg/day after 14 days of treatment; settings: Mesocricetus auratus
[4] = system: Cricetinae gen. sp.; assay: Effect of compound on alanine aminotransferase (ALT) levels in 2nd group of cholesterol-fed male hamsters at 10 mg/kg/day after 14 days of treatment; settings: Mesocricetus auratus
[5] = system: Cricetinae gen. sp.; assay: Effect of compound on triglycerides level in 2nd group of cholesterol-fed male hamsters at 10 mg/kg/day after 14 days of treatment; settings: Mesocricetus auratus
[6] = system: Rattus norvegicus; assay: Effect of compound on low-density lipoprotein cholesterol levels in 1st group of normal chow-fed male rats after a dose of 1 mg/kg/day; type: functional, organism-based
Outline: (§3)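 Male Sprague–Dawley CD rats, 60–80 g, on standard chow with reverse 12 h light/dark cycle. One oral gavage dose daily for 4 days, suspended in 1.3% Tween 80 and 0.25% CMC. Fasted overnight; sacrificed 24 h after the last dose. Serum TC on clinical analyzer, lipoproteins by FPLC with cholesterol per fraction, T4 on analyzer. Mean ± SEM, six rats per group.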

[7] = system: Cricetinae gen. sp.; assay: Effect of compound on triglycerides level in 1st group of cholesterol-fed male hamsters at 3 mg/kg/day after 14 days of treatment; settings: Mesocricetus auratus
[8] = system: Cricetinae gen. sp.; assay: Percent change in total plasma cholesterol following oral administration of compound in hypercholesterolemic hamsters at 100 mg/kg/day for 14 days; type: functional
Outline: (§4)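 Male Syrian Golden hamsters pre-fed chow plus 0.25% cholesterol for 2 weeks and kept on it. Dosed 100 mg/kg/day by oral gavage in 2% Tween 80/saline for 14 days. Serum total cholesterol and glycerol-blanked triglycerides read enzymatically; lipoproteins separated by FPLC with cholesterol measured in each fraction. % change versus vehicle controls; six per group, p < 0.05.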

[9] = system: Rattus norvegicus; assay: Effect of compound on relative liver weight in 5th group of normal chow-fed male rats after a dose of 20 mg/kg/day; type: functional
Outline: (§5)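 Chow-fed male Sprague–Dawley CD rats, 60–80 g, dosed by oral gavage once daily for 4 days in 1.3% Tween 80/0.25% CMC. Fasted overnight and sacrificed 24 h after the last dose. Liver weight expressed as % of body weight at termination. Six per group, mean ± SEM.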

[10] = system: Rattus norvegicus; assay: Effect of compound on alanine aminotransferase (ALT) levels in 3rd group of normal chow-fed male rats after a dose of 5 mg/kg/day; type: functional, organism-based; outline: as §1
[11] = system: Rattus norvegicus; assay: Effect of compound on low-density lipoprotein cholesterol levels in 7th group of normal chow-fed male rats after a dose of 100 mg/kg/day; type: functional, organism-based; outline: as §3
[12] = system: Rattus norvegicus; assay: Percent change in very low-density lipoprotein cholesterol following oral administration of compound in normal chow-fed rats at 100 mg/kg/day for 4 days; type: functional
Outline: (§6)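 Chow-fed male Sprague–Dawley CD rats, 60–80 g, gavaged 100 mg/kg/day for 4 days in 1.3% Tween 80/0.25% CMC. Fasted overnight, bled 24 h after the last dose. Total cholesterol and glycerol-blanked triglycerides read enzymatically; lipoproteins by FPLC with cholesterol per fraction. % change versus control; six per group, p < 0.05.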

[13] = system: Rattus norvegicus; assay: Effect of compound on alkaline phosphatase (ALKP) levels in 5th group of normal chow-fed male rats after a dose of 20 mg/kg/day; type: functional, organism-based; outline: as §1
[14] = system: Cricetinae gen. sp.; assay: Effect of compound on alkaline phosphatase (ALKP) levels in 2nd group of cholesterol-fed male hamsters at 10 mg/kg/day after 14 days of treatment; settings: Mesocricetus auratus
[15] = system: Rattus norvegicus; assay: Effect of compound on liver weight in 7th group of normal chow-fed male rats after a dose of 100 mg/kg/day; type: functional
Outline: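 Male Sprague–Dawley CD rats, 60–80 g, on chow with a reverse 12 h light/dark cycle. Given one oral gavage dose daily for 4 days, suspended in 1.3% Tween 80/0.25% CMC. Fasted overnight and sacrificed 24 h after the last dose for blood and liver. Serum liver enzymes read on a clinical analyzer. Six per group, mean ± SEM.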

[16] = system: Rattus norvegicus; assay: Effect of compound on alanine aminotransferase (ALT) levels in 7th group of normal chow-fed male rats after a dose of 100 mg/kg/day; type: functional, organism-based; outline: as §1
[17] = system: Rattus norvegicus; assay: Effect of compound on relative liver weight in 3rd group of normal chow-fed male rats after a dose of 5 mg/kg/day; type: functional; outline: as §5
[18] = system: Cricetinae gen. sp.; assay: Effect of compound on alkaline phosphatase (ALKP) levels in 1st group of cholesterol-fed male hamsters at 3 mg/kg/day after 14 days of treatment; settings: Mesocricetus auratus
[19] = Effect on serum lipids in 4th group of normal chow-fed male rats after a dose of 10 mg/kg/day was evaluated as ratio of total plasma cholesterol levels to high-density lipoprotein cholesterol levels; type: functional; outline: as §2
[20] = system: Rattus norvegicus; assay: Effect of compound on low-density lipoprotein cholesterol levels in 5th group of normal chow-fed male rats after a dose of 20 mg/kg/day; type: functional, organism-based; outline: as §3
[21] = system: Rattus norvegicus; assay: Effect of compound on alkaline phosphatase (ALKP) levels in 3rd group of normal chow-fed male rats after a dose of 5 mg/kg/day; type: functional, organism-based; outline: as §1
[22] = system: Cricetinae gen. sp.; assay: Effect of compound on aspartate aminotransferase (AST) levels in 4th group of cholesterol-fed male hamsters at 100 mg/kg/day after 14 days of treatment; settings: Mesocricetus auratus
[23] = system: Rattus norvegicus; assay: Effect of compound on thyroxine levels in 2nd group of normal chow-fed male rats after a dose of 2 mg/kg/day; type: functional, organism-based; outline: as §3
[24] = system: Rattus norvegicus; assay: Percent change in low-density lipoprotein cholesterol following oral administration of compound in normal chow-fed rats at 100 mg/kg/day for 4 days; type: functional; outline: as §6
[25] = system: Cricetinae gen. sp.; assay: Percent change in very low-density lipoprotein cholesterol following oral administration of compound in hypercholesterolemic hamsters at 100 mg/kg/day for 14 days; type: functional; outline: as §4
[26] = system: Cricetinae gen. sp.; assay: Effect of compound on thyroxine levels in 3rd group of cholesterol-fed male hamsters at 30 mg/kg/day after 14 days of treatment; settings: Mesocricetus auratus

## CCN1CC(=O)N(c2cc(Cl)ccc2C)C1=S
[1]
  Body weight: 22.5 g
[2]
  Ratio: 1.39
[3]
  Serum level: 102 mg/dL
[4]
  Level: 134 U l-1
[5]
  Serum level: 455 mg/dL
[6]
  Serum level: 5.7 mg/dL
[7]
  Serum level: 431 mg/dL
[8]
  Change: -3.3%
[9]
  Relative liver weight: 4.3%
[10]
  Level: 62 U l-1
[11]
  Serum level: 8.7 mg/dL
[12]
  Change: -17.2%
[13]
  Level: 385 U l-1
[14]
  Level: 147 U l-1
[15]
  Liver weight: 7.8 g
[16]
  Level: 67 U l-1
[17]
  Relative liver weight: 3.8%
[18]
  Level: 154 U l-1
[19]
  Ratio: 1.39
[20]
  Serum level: 8.5 mg/dL
[21]
  Level: 344 U l-1
[22]
  Level: 424 U l-1
[23]
  Serum level: 4.33 µg/dL
[24]
  Change: 9.6%
[25]
  Change: -33.4%
[26]
  Serum level: 4.73 µg/dL

— ChEMBL document CHEMBL1148398, “Design, synthesis, and biological evaluation of thio-containing compounds with serum HDL-cholesterol-elevating properties” (2004)
